From PubChem BioAssay
CAL PDZ FP-1: CAL PDZ (human) peptide binding inhibition; Q9HD26; purified CAL PDZ, TMR-peptide fluorescence polarization, 1 h; inhibition, % at 24.9 µM; hit rate 0.92% among 300,000; AID 602252;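 active = mean inhibition of at least 30% with at least half of replicates also reaching 30%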;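 note: 0% = DMSO neutral control and 100% = excess unlabeled competitor peptide PRC23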
Keap1-Nrf2 PPI: inhibitors of human Keap1-Nrf2 protein-protein interaction; Q14145; Keap1 Kelch-Nrf2 peptide fluorescence polarization, 1536-well; inhibition, % at 9.4 µM; hit rate 0.15% among 340,000; AID 504523; in the data active = inhibition above about 12%;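 note: human Keap1 Kelch domain with fluorescein labeled Nrf2 9mer peptide probe; 0% = neutral control wells and 100% = peptide positive control; higher means more block of Keap1 binding to Nrf2 peptide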
LANA-H2B inh: blocks KSHV LANA binding to histone H2A/H2B; Q9QR71; cell-free LANA-H2A/H2B peptide, fluorescence polarization; inhibition, % (concentration not given with the values); hit rate 0.6% among 320,000; in the data active = inhibition mostly above about 10%, no sharp cut-off; inactive = mostly below about 6.7%
Target sequence (Q9QR71 whole entry, looked up): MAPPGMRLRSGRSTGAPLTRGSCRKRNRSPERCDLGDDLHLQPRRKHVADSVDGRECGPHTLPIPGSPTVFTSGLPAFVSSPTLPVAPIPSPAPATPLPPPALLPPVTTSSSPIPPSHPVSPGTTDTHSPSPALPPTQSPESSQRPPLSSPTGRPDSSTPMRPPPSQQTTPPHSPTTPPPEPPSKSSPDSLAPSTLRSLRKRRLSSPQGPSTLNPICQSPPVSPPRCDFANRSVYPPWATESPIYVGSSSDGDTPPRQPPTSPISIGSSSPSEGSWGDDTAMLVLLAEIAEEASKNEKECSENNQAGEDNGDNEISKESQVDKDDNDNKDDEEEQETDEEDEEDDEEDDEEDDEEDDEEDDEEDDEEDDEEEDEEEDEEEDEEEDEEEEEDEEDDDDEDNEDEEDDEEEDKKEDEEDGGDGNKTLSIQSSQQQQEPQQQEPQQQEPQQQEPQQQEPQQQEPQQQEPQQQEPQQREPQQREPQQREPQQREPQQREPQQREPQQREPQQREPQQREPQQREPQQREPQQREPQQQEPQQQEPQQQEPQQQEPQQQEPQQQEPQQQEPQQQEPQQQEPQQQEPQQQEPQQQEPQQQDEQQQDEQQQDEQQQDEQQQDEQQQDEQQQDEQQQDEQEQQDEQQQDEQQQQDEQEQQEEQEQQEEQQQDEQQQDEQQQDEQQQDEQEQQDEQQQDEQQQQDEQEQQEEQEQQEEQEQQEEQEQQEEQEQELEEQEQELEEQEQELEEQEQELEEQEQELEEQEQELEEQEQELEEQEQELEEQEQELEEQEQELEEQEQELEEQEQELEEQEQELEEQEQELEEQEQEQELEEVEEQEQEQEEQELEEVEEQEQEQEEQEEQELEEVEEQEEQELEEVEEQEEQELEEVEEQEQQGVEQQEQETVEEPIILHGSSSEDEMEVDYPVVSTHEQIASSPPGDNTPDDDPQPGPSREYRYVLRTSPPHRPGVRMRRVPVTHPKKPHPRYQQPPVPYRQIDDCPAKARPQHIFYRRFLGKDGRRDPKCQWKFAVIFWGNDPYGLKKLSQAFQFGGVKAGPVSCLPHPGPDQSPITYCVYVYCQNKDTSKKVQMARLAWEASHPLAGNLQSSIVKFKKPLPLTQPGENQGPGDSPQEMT
CAL PDZ FP-2: blocks peptide binding to human CAL PDZ domain; Q9HD26; inhibition, % at 20 µM; purified CAL PDZ, TMR-peptide fluorescence polarization, 1 h; hit rate 0.02% among 330,000;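 active = highest replicate inhibition of at least 40%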;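 note: plate controls were DMSO neutral control wells for no effect and unlabeled competitor peptide control wells for full effect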
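Material: tagged CAL PDZ protein CerCALP, purified; buffer or medium: sodium phosphate/NaCl buffer pH 7.4 with TCEP, IgG, Thesit; also added: fluorescent TMR peptide probe; schedule: 1 h incubation at room temperature before polarization reading; technique: fluorescence polarization from S- and P-plane intensities, G-factor corrected; control set: unlabelled peptide and DMSO controls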
CaV13 ICDI inh: Disruptors of the CACNA1D IQ motif to Ca2+-dependent inactivation inhibitor domain association, primary screening, Förster resonance energy transfer in intact living …. HEK cells, CFP/YFP FRET ICDI-IQ, plate reader, 10 min; percent FRET-ratio fall versus neutral wells. inhibition, % at 12.3 µM. hit rate 0.098% among 340,000. AID 743397;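 active = mean replicate inhibition of at least 30% and at least 1% of replicates passing that level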;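 note: 0% = median of the neutral control wells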
C-LANA FP: KSHV C-LANA DNA binding inhibition | AID 504423 | MBP-C-LANA/FAM-LBS DNA binding, fluorescence polarization | inhibition, % at 9 µM | hit rate 0.078% among 340,000;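 active = highest replicate inhibition at or above 60% at 9 µM, even if other replicates fall short; inactive = all replicates below 60% inhibition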;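 note: 0% = neutral control wells and 100% = 4 µM acridine orange control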
Starred values were filed as active, the others as inactive; . = no result shown; + = active, no number. Most compounds without a hit are left out; they make up all but 1.5% or so of the library.

SMILES | CAL PDZ FP-1 | Keap1-Nrf2 PPI | LANA-H2B inh | CAL PDZ FP-2 | CaV13 ICDI inh | C-LANA FP
CC(C)(C)C(=O)O/N=C(\N)Cc1ccc(-c2csnn2)cc1 | 61* | -1 | 4 | -1 | -4 | 5
COC(=O)c1ccc(C(=O)Nc2ccc3nc(-c4cccnc4)[nH]c3c2)cc1 | 0 | -5 | 3 | -2 | . | 0
NC(=O)c1ncn([C@@H]2O[C@H](C(=O)N[C@H](Cc3c[nH]c4ccccc34)C(=O)O)[C@@H](O)[C@H]2O)n1 | . | . | . | . | -5 | .
CCc1ccc(NC(=O)c2noc3c2CCCCC3)cc1 | 2 | -3 | -8 | . | -4 | -1
Cc1cc(C(=O)Nc2ccc3ccccc3c2)c(C)o1 | 41* | 2 | 1 | -1 | -7 | 0
CNC(=O)c1c(C)nc(SCC(=O)NCc2ccc(OC)cc2)c(C#N)c1-c1ccco1 | 55* | -1 | 1 | 0 | . | 0
CCOC(=O)c1c(C)[nH]c(C)c1C(=O)CN1C(=O)NC2(CCCCCC2)C1=O | 35* | 4 | . | 0 | -7 | 0
COc1ccc(CCNC(=O)Cc2ccsc2)cc1 | 37* | 4 | -7 | -2 | -7 | 0
Cc1ccc(S(=O)(=O)Nc2ccccc2C(=O)N2CCN(C)CC2)cc1 | 44* | 2 | 102* | 1 | -3 | 1
CN(CC(=O)NCC(=O)Nc1ccc(F)cc1)CC(=O)Nc1ccc(Cl)c(C(F)(F)F)c1 | 47* | -3 | . | -1 | -6 | 0
COCc1[nH]nc2c1C(c1ccc3c(c1)OCO3)N(Cc1ccccc1)C2=O (centres undefined) | . | . | . | . | -4 | .
Cc1ccc(CNC(=O)C2CCC(=O)N(CCc3ccccc3)C2)s1 (centres undefined) | -1 | -2 | 18* | -2 | -2 | -2
COc1ccc(N/N=C(/C#N)S(=O)(=O)c2nsc(C)c2C#N)cc1 | -2 | -3 | 1 | 0 | -6 | 0
CCOC(=O)c1ccc([N+](=O)[O-])c(CS(=O)(=O)c2ccc(Cl)cc2)c1 | 1 | 4 | 1 | -1 | -2 | -4
COCCCNc1c2c3c(cccc3[nH]c1=O)C(=O)c1ccccc1-2 | . | 167* | 123* | 8 | -22 | 184*
C[C@@H]1CN([C@H](C)CO)C(=O)c2cc(NC(=O)Nc3ccc(C(F)(F)F)cc3)ccc2O[C@H]1CN(C)Cc1ccc(Cl)c(Cl)c1 | 37* | -1 | . | 0 | -4 | 0
COC(=O)C1=C(C)N(Cc2cccc(C(F)(F)F)c2)C(=NCc2cc(OC)c(OC)c(OC)c2)NC1c1ccccc1 (centres undefined) | . | . | . | . | -4 | .
O=C(N/N=C\c1cccc(Cl)c1)c1ccc(Cn2cc(Br)c([N+](=O)[O-])n2)o1 | 86* | 1 | -1 | 4 | -4 | -1
Cn1c(=O)[nH]c(=O)c2c1nc(Br)n2CCCO | 10 | 2 | 4.4* | . | -4 | 0
CCOc1ccc(NS(=O)(=O)c2ccc(NS(=O)(=O)c3ccccc3)cc2)cc1 | . | 6 | 4 | -2 | -9 | 1
CN(C(=O)CN1C(=O)S/C(=C\c2ccc(Cl)cc2)C1=O)C1CCS(=O)(=O)C1 (centres undefined) | -3 | -5 | 11* | -2 | -14 | 0
CCCCOCC1CN(CCCC)S(=O)(=O)c2c(NCc3cc(OC)c(OC)c(OC)c3)cccc2O1 (centres undefined) | . | . | . | . | -9 | .
COC(=O)[C@]12C[C@H](CC(=O)NCCCCc3ccccc3)C(=O)N(CCC3=CCCCC3)C1=C[C@H](C(C)(C)C)O[C@@H]2C | . | . | . | . | -10 | .
CNC(=O)c1cc2cc(OC)ccc2n1CCN(C)C | 47* | -4 | 0 | . | . | 1
COC(=O)C1=C(C)N(Cc2cccc(C(F)(F)F)c2)C(=NCC2CC2)NC1c1cccc(Cl)c1 (centres undefined) | . | . | . | . | -9 | .
SMILES | CAL PDZ FP-1 | Keap1-Nrf2 PPI | LANA-H2B inh | CAL PDZ FP-2 | CaV13 ICDI inh | C-LANA FP
O=C(NC(=S)NCCCN1CCOCC1)c1ccc(Br)cc1 | 3 | 2 | 2 | . | 1 | 0
COc1ccccc1CCn1cnc(-c2ccc(OC)c(OC)c2)c1CC(C)C | . | . | . | . | -4 | .
CCOc1ccc(S(=O)(=O)Nc2cc(NS(=O)(=O)c3ccc(OCC)cc3)cc(C(=O)O)c2)cc1 | -4 | 22* | -8 | -1 | -5 | 4
CSc1nnnn1-c1ccc(C)c(Cl)c1 | 6 | -2 | -1 | 0 | -3 | 2
Cc1cc(NC(=O)CCC(=O)N(CC(=O)NC2CCCC2)c2ccccc2)no1 | -1 | -3 | 22* | -2 | -4 | 2
Nc1[nH]c(C(=O)c2ccccc2)c(-c2ccc(Cl)cc2)c1C(=O)c1c[nH]c2cc(F)ccc12 | . | . | . | . | -6 | .
O=C(N/N=C/c1ccc(O)cc1)Nc1cccc2nsnc12 | 31* | -3 | 4 | 4 | -11 | -1
Cc1ccc(S(=O)(=O)NCCCCCCNS(=O)(=O)c2ccc(C)cc2)cc1 | . | . | . | . | -7 | .
CCOc1ccc2nc(NCCCNC(=O)c3cc(OC)c(OC)c(OC)c3)c(C#N)cc2c1 | -3 | -3 | 1 | 1 | + | 2
Cn1c(N)c(C(=O)COC(=O)c2ncc(Cl)c(Cl)c2Cl)c(=O)n(C)c1=O | 55* | 4 | 3 | -1 | -2 | -1
Cc1c(C(C)NC(=O)c2cc(COc3cccc4cnccc34)on2)cnn1C (centres undefined) | -2 | 2 | 25* | -3 | -7 | 1
Nc1ccc(Nc2nc(-c3cc4ccccc4oc3=O)cs2)cc1 | 48* | 2 | 5 | 0 | -4 | -1
COc1ccc(CN2C[C@@H](CO)O[C@@H](n3cnc4c(NC5CCC5)ncnc43)C2)cc1 | . | . | . | . | -12 | .
COc1cc(NC(=O)COc2cc3oc(=O)cc(C)c3cc2Cl)cc(OC)c1OC | -2 | -3 | 15* | -1 | -6 | 0
CC(Sc1ccc(S(=O)(=O)N2CCOCC2)cn1)C(=O)Nc1ccc(Cl)cc1Cl (centres undefined) | . | -7 | 24* | 0 | -2 | -1
N#Cc1c(NC(=O)c2cnccn2)sc2c1CCCC2 | 1 | -4 | 19* | -1 | -3 | 1
CN(C)c1ccc(CNC(=O)c2cc(S(=O)(=O)N3CCOCC3)cn2C)cc1 | -2 | 0 | 2 | 0 | -4 | -1
COCCN1CCCc2nc(-c3ccc(Br)cc3)ccc21 | . | . | . | . | -7 | .
CCN(C(=O)CCc1cn(CC)c2ccccc12)c1ccc(Oc2cccnc2)cc1 | . | . | . | . | -11 | .
COCCNC(=S)N(CCCO)Cc1cc2cc3c(cc2[nH]c1=O)OCCO3 | -1 | -1 | 0 | 0 | -20 | 2
O=C(/C=C/c1cccc(Br)c1)NCc1ccncc1 | -3 | 3 | -1 | -2 | -2 | -3
